Laboratory results published in ChEMBL document CHEMBL1141807, “New phenolic and quinone-methide triterpenes from Maytenus amazonica” (J Nat Prod, 1999).
pIC50: −log10 of the molar value. Values after ≈ are worked out from the molar mass of the structure shown.

Assays:
P388 = experiment: Cytotoxicity against mouse P388 ATCC CCL-46 cells; format: functional, cell-based
In short: (§1)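 Lines maintained in log-phase growth in EMEM/neaa with 5% fetal calf serum, 10-2 M sodium bicarbonate, 0.1 g/L penicillin G and 0.1 g/L streptomycin sulfate. P-388 grown as suspension culture; A-549, HT-29 and MEL-28 as monolayers. Compounds dissolved in DMSO–MeOH (1:9). Read-out IC50 in µg/mL.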

A549 = experiment: Cytotoxicity against human A549 ATCC CCl-185 cells; format: functional, cell-based; in short: as §1
HT-29 = experiment: Cytotoxicity against human HT-29 ATCC HTB-38 cells; format: functional, cell-based; in short: as §1
[1] = Cytotoxicity against human SK MEL28 ATCC HTB-72 cells; format: functional, cell-based; conditions: SK-MEL-28; in short: as §1
[2] = target: Aldo-keto reductase family 1 member B1 (Homo sapiens, UniProt P15121); experiment: Inhibition of human recombinant aldose reductase
In short: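 Recombinant human aldose reductase, purified by a published method. In vitro inhibition measured by a modified version of that method. Values given as IC50 in µg/mL.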

pIC50 [2] | SMILES | IC50 (P388) | IC50 (A549) | IC50 (HT-29) | IC50 [1]
4.24 | C[C@@H]1C[C@@H]2[C@@](C)(CC[C@@]3(C)[C@@]2(C)CC=C2c4cc(O)c(O)c(C=O)c4C=C[C@]23C)CC1=O | 10 µg/mL (≈ 23 µM) | 10 µg/mL (≈ 23 µM) | 10 µg/mL (≈ 23 µM) | 10 µg/mL (≈ 23 µM)
4.24 | CC1=C(O)C(=O)C=C2C1=C[C@H](O)[C@@H]1[C@@]2(C)CC[C@@]2(C)[C@@H]3C[C@@H](C)C(=O)C[C@]3(C)CC[C@]12C | 5 µg/mL (≈ 11.4 µM) | 5 µg/mL (≈ 11.4 µM) | 5 µg/mL (≈ 11.4 µM) | 5 µg/mL (≈ 11.4 µM)
4.24 | CC1=C(O)C(=O)C=C2C1=CC(=O)[C@@H]1[C@@]2(C)CC[C@@]2(C)[C@@H]3C[C@@H](C)C(=O)C[C@]3(C)CC[C@]12C [AMAZOQUINONE] | 2.5 µg/mL (≈ 5.73 µM) | 5 µg/mL (≈ 11.5 µM) | 5 µg/mL (≈ 11.5 µM) | 5 µg/mL (≈ 11.5 µM)

SMILES | pIC50 [2] | IC50 (P388) | IC50 (A549) | IC50 (HT-29) | IC50 [1]
Cc1c(O)c(O)cc2c1C(=O)C[C@@H]1[C@@]2(C)CC[C@@]2(C)[C@@H]3C[C@@H](C)C(=O)C[C@]3(C)CC[C@]12C | 4.24 | 5 µg/mL (≈ 11.4 µM) | 5 µg/mL (≈ 11.4 µM) | 10 µg/mL (≈ 22.8 µM) | 10 µg/mL (≈ 22.8 µM)
